Measurements: ChEMBL document CHEMBL1125228, “A 3-D model for 5-HT1A-receptor agonists based on stereoselective methyl-substituted and conformationally restricted analogues of 8-hydroxy-2-(dipropylamino)tetralin” (J Med Chem, 1991)
“And” between values parts separate entries of the source, which are not always exact repeats. Equal entries are not always repeated.

Experiments:
[1] = biological target: T1, 5-hydroxytryptamine receptor 1A (Rattus norvegicus, UniProt P19327); assay: Binding affinity at 5-hydroxytryptamine 1A receptor by the displacement of [3H]8-OH-DPAT in rat brain.; assay type: tissue-based
T1 sequence (P19327 whole entry): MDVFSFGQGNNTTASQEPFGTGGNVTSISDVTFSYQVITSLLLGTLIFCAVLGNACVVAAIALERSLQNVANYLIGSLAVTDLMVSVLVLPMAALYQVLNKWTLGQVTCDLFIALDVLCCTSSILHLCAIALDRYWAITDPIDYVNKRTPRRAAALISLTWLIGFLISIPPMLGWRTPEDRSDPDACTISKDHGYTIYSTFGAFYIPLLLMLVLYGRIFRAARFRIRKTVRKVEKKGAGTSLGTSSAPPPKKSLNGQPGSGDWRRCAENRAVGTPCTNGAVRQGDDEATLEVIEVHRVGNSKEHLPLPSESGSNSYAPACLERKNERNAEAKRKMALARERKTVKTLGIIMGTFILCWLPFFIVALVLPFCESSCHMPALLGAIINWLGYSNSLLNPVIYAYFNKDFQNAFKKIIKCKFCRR
Summary of the method: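 Rat brain membranes washed in 50 mM Tris-HCl pH 7.4, with a 37 °C 10 min incubation to remove endogenous 5-HT, used at 10 mg wet tissue/mL. Incubated 15 min at 37 °C with 1 nM [3H]-8-OH-DPAT, 3 mM CaCl2 and pargyline. Filtered and counted; 10 µM 5-HT defined nonspecific binding. IC50 from four-parameter logistic fit, converted to Ki by Cheng-Prusoff; mean ± SEM of N experiments.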

[2] = biological target: Serotonin (5-HT) receptor (Rattus norvegicus) (UniProt P35563+P35365+P32305+P31388+Q9JJ16+P28564+P30994+Q62758+P08909+P14842+P30940+P35364+P19327+P28565); assay: Dose corresponding to half-maximal decrease of 5-HTP formation in the limbic and striatal parts of rat brain; assay type: functional, tissue-based
[3] = test system: Rattus norvegicus; assay: In vivo accumulation of DOPA in brain stem of rat brain at a dose of 63 umol/kg.; assay type: functional
Summary of the method: (§1)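 Hydrochlorides given sc in the neck (5 mL/kg) to rats, either untreated or reserpine-pretreated (5 mg/kg sc, 6 h before). Decarboxylase inhibitor NSD 1015 (100 mg/kg ip or 60 mg/kg sc) given 30 min later; rats decapitated after another 30 min. Striatum, limbic system, hemispheres and brain stem dissected on ice and homogenized in 0.1 M perchloric acid with α-methyl-DOPA internal standard. DOPA, DA, 5-HTP and 5-HT measured by ion-pair reversed-phase HPLC with electrochemical detection.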

[4] = test system: Rattus norvegicus; assay: In vivo accumulation of 5-HT in striatum of rat brain at a dose of 63 umol/kg.; assay type: functional; summary of the method: as §1
[5] = test system: Rattus norvegicus; assay: In vivo accumulation of 5-HTP in striatum of rat brain at a dose of 63 umol/kg.; assay type: functional; summary of the method: as §1
[6] = test system: Rattus norvegicus; assay: In vivo accumulation of 5-HTP in limbic of rat brain at a dose of 63 umol/kg.; assay type: functional; summary of the method: as §1
[7] = biological target: T2, Dopamine receptor (Rattus norvegicus) (UniProt P25115+P19020+P30729+P18901+P61169); assay: In vivo accumulation of DOPA in limbic of rat brain at a dose of 63 umol/kg.; assay type: functional, organism-based
Summary of the method: (§2)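 Rats, reserpine-pretreated (5 mg/kg, i.e. 9 μmol/kg sc, 6 h before) or nonpretreated, given test hydrochloride sc in the neck (injection volume 5 mL/kg). Decarboxylase inhibitor NSD 1015 (100 mg/kg ip or 60 mg/kg sc) given 30 min later; decapitation after another 30 min. Brain dissected on ice into striatum, limbic system, hemispheres, brain stem. Homogenized in 0.1 M perchloric acid with α-methyl-DOPA internal standard; DOPA measured by ion-pair reversed-phase HPLC with electrochemical detection.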

[8] = test system: Rattus norvegicus; assay: In vivo accumulation of 5-HT in limbic of rat brain at a dose of 63 umol/kg.; assay type: functional; summary of the method: as §1
[9] = test system: Rattus norvegicus; assay: In vivo accumulation of DA in striatum of rat brain at a dose of 63 umol/kg.; assay type: functional; summary of the method: as §1
[10] = test system: Rattus norvegicus; assay: In vivo accumulation of DOPA in hemisphere of rat brain at a dose of 63 umol/kg.; assay type: functional; summary of the method: as §2
[11] = test system: Rattus norvegicus; assay: In vivo accumulation of DOPA in striatum of rat brain at a dose of 63 umol/kg.; assay type: functional; summary of the method: as §2
[12] = test system: Rattus norvegicus; assay: In vivo accumulation of 5-HTP in hemisphere of rat brain at a dose of 63 umol/kg.; assay type: functional; summary of the method: as §1
[13] = test system: Rattus norvegicus; assay: In vivo accumulation of 5-HTP in brain stem of rat brain at a dose of 63 umol/kg.; assay type: functional; summary of the method: as §1
[14] = test system: Rattus norvegicus; assay: In vivo accumulation of DA in striatum of rat brain at a dose of 53 umol/kg.; assay type: functional; summary of the method: as §1
[15] = test system: Rattus norvegicus; assay: In vivo accumulation of 5-HTP in striatum of rat brain at a dose of 53 umol/kg.; assay type: functional; summary of the method: as §1
[16] = test system: Rattus norvegicus; assay: In vivo accumulation of 5-HTP in brain stem of rat brain at a dose of 53 umol/kg.; assay type: functional; summary of the method: as §1
[17] = test system: Rattus norvegicus; assay: In vivo accumulation of 5-HTP in hemisphere of rat brain at a dose of 53 umol/kg.; assay type: functional; summary of the method: as §1
[18] = test system: Rattus norvegicus; assay: In vivo accumulation of DOPA in brain stem of rat brain at a dose of 53 umol/kg.; assay type: functional; summary of the method: as §1
[19] = test system: Rattus norvegicus; assay: In vivo accumulation of 5-HT in limbic of rat brain at a dose of 53 umol/kg.; assay type: functional; summary of the method: as §1
[20] = test system: Rattus norvegicus; assay: In vivo accumulation of DOPA in striatum of rat brain at a dose of 53 umol/kg.; assay type: functional; summary of the method: as §2
[21] = test system: Rattus norvegicus; assay: In vivo accumulation of 5-HT in striatum of rat brain at a dose of 53 umol/kg.; assay type: functional; summary of the method: as §1
[22] = test system: Rattus norvegicus; assay: In vivo accumulation of 5-HTP in limbic of rat brain at a dose of 53 umol/kg.; assay type: functional; summary of the method: as §1
[23] = biological target: T2, Dopamine receptor (Rattus norvegicus); assay: In vivo accumulation of DOPA in hemisphere of rat brain at a dose of 53 umol/kg.; assay type: functional, organism-based; summary of the method: as §2
[24] = biological target: T2, Dopamine receptor (Rattus norvegicus); assay: In vivo accumulation of DOPA in limbic of rat brain at a dose of 53 umol/kg.; assay type: functional, organism-based; summary of the method: as §2

CCCN(CCC)[C@@H]1Cc2c(O)cccc2C[C@H]1C
Ki [1]: 1.39 µM
ED50 [2]: > 0.043 mg/kg

CCCN(CCC)[C@H]1Cc2c(O)cccc2C[C@H]1C
Ki [1]: 2.02 µM

Oc1cccc2c1C[C@@H]1NCCC[C@H]1C2
Control [3]: 90.3%
Control [4]: 116%
Control [5]: 116.8%
Control [6]: 104.6%
Control [7]: 85.7% and 95.5%
Control [8]: 109.6%
Control [9]: 97.4%
Control [10]: 85.2%
Control [11]: 85.3%
Control [12]: 107.8%
Control [13]: 115.8%

CCCN1CCC[C@H]2Cc3cccc(O)c3C[C@H]21 [listing 1 of 3 here]
Control [14]: 81.3%
Control [15]: 81%
Control [16]: 110.3%
Control [17]: 103.9%
Control [18]: 126.9%
Control [19]: 102.9%
Control [20]: 67.2%
Control [21]: 100%
Control [22]: 92.6%

CCCN1CCC[C@H]2Cc3cccc(O)c3C[C@@H]21 [listing 1 of 2 here]
Ki [1]: > 10 µM

CCCN(CCC)[C@@H]1C[C@@H]1c1cccc(O)c1
ED50 [2]: > 0.05 mg/kg

CCCN1CCC[C@@H]2Cc3cccc(O)c3C[C@@H]21 [listing 1 of 3 here]
Control [23]: 63%
ED50 [2]: > 0.05 mg/kg

Oc1cccc2c1C[C@H]1NCCC[C@@H]1C2
Control [3]: 91.4%
Control [4]: 100.5%
Control [5]: 96.5%
Control [6]: 82.3%
Control [7]: 84.4% and 89.8%
Control [8]: 89.4%
Control [9]: 92.4%
Control [10]: 79%
Control [11]: 84.2%
Control [12]: 81.9%
Control [13]: 101.7%

CCCN(CCC)[C@@H]1CCc2cccc(O)c2[C@@H]1C
Ki [1]: 0.00208 µM

CCCN1CCC[C@@H]2Cc3cccc(O)c3C[C@@H]21 [listing 2 of 3 here]
Control [14]: 105.3%
Control [15]: 76.1%
Control [16]: 87.6%
Control [17]: 77.9%
Control [18]: 82.3%
Control [19]: 107.5%
Control [20]: 68.3%
Control [21]: 118.7%
Control [22]: 80.6%

CCCN1CCC[C@H]2Cc3cccc(O)c3C[C@@H]21 [listing 2 of 2 here]
Control [23]: 98.8%
ED50 [2]: > 0.05 mg/kg
Control [24]: 91.4% and 87.5%

CCCN1CCC[C@H]2c3c(O)cccc3CC[C@@H]21 [listing 1 of 2 here]
Control [23]: 140%
ED50 [2]: 0.0005 mg/kg

CCCN1CCC[C@@H]2Cc3cccc(O)c3C[C@@H]21 [listing 3 of 3 here]
Ki [1]: > 10 µM

CCCN(CCC)C1CCc2cccc(O)c2C1C (racemic)
Ki [1]: 0.00284 µM

CCCN1CCC[C@H]2Cc3cccc(O)c3C[C@H]21 [listing 2 of 3 here]
Ki [1]: 0.151 µM

CCCN1CCC[C@H]2c3c(O)cccc3CC[C@@H]21 [listing 2 of 2 here]
Ki [1]: 0.00387 µM

CCCN1CCC[C@@H]2Cc3cccc(O)c3C[C@H]21
Ki [1]: 2.81 µM

CCCN1CCC[C@H]2Cc3cccc(O)c3C[C@H]21 [listing 3 of 3 here]
Control [23]: 116%
ED50 [2]: > 0.05 mg/kg
Control [24]: 76.9% and 83.2%
